INS-1E rescue: protection of INS-1E cells from cytokine death, primary screen, ATP luminescence, single point; INS-1E cytokine-induced death, 48 h; normalised: neutral wells 0, positive control 100; protection from cytokine-induced ATP loss, % at 10 µM; 20,000 compounds, 0.1% hits; AID 488910, 2010;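 active = mean replicate protection from cytokine-induced ATP loss at least 50% and at least 75% of replicates each reaching 50%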
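assay system = INS-1E rat insulinoma cells | amount = 8000 cells per well | medium = phenol-red-free RPMI with 5% fetal bovine serum | doses = one compound concentration, pin transfer | timing = 48 h cytokine plus compound treatment, 10 min reagent incubation | also added = IL-1β, TNF-α and IFN-γ cytokine mix | signal = CellTiter-Glo luminescence measuring cellular ATP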
T cruzi HTS: inhibitors of intracellular Trypanosoma cruzi, primary screen, cell-based, plate reader, single point, set 2 | intracellular Trypanosoma cruzi in host cells | activity score (inhibition), % at 5.01 µM | 22,000 compounds, 4.9% hits; in the data active = activity score above about 55%;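 note: parasites and compound incubated about four days before reading; 0% = median of neutral control wells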
A1 apoptosis 2: A1 inhibitors via caspase activation, primary screen, cell-based, luminescence, HTS, two replicates | MEF A1-2A-BIM cells, caspase-Glo luminescence, 3 h; percent of clofoctol response, DMSO zero | caspase activation, % (test concentration not listed) | 24,000 tested, under 10 active | AID 2465, 2010; in the data active = caspase activation above about 5.9%
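Material: mouse embryonic fibroblasts co-expressing A1 and BIM (A1-2A-BIM), primed for A1 dependence / Quantity: 2500 cells/well / Buffer or medium: RPMI-1640 growth medium with 10% FBS / Doses: 50 nL compound per well, pinned / Schedule: 3 h compound exposure at 37 °C / Signal: Caspase-Glo luminescence (DEVD substrate) / Measure: Caspase-3/7 activation, seen as rise in luminescence signal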
Starred values were filed as active, the others as inactive; · = no result shown. Only a selection was taken, and hits are over-represented in it overall.

SMILES	INS-1E rescue	T cruzi HTS	A1 apoptosis 2
Cc1ccc(S(=O)(=O)Nc2ccc3c(c2)C(=O)N([C@H](C)CO)C[C@H](C)[C@@H](CN(C)Cc2ccc(Cl)c(Cl)c2)O3)cc1	-7	9	·
O=C(NO)c1cccc(C(=O)N/N=C/c2ccoc2)c1	1	-23	0
C[C@@H]1CN([C@H](C)CO)C(=O)Cc2cc(NC(=O)Cc3cn(C)c4ccccc34)ccc2O[C@H]1CN(C)CC1CCCCC1	-1	60*	0
C[C@@H]1CN([C@@H](C)CO)C(=O)c2cccc(NS(=O)(=O)c3ccc(Cl)cc3)c2O[C@H]1CN(C)Cc1ccc(C(=O)Nc2ccccc2N)cc1	-1	56*	-1
C[C@H](CO)N1C[C@H](C)[C@H](CN(C)Cc2ccc3c(c2)OCO3)Oc2ncc(-c3cccc(C(F)(F)F)c3)cc2C1=O	-13	62*	1
CC1(C)[C@H]2CC=C(/C=N\NC(=O)c3ccc(C(=O)NO)cc3)[C@@H]1C2	3	11	0
C[C@H]1CN([C@@H](C)CO)C(=O)c2cc(NC(=O)Nc3ccc(C(F)(F)F)cc3)ccc2O[C@@H]1CN(C)Cc1ccc(Cl)c(Cl)c1	-52	11	·
Cc1noc(C)c1S(=O)(=O)Nc1ccc2c(c1)C(=O)N([C@@H](C)CO)C[C@H](C)[C@@H](CN(C)Cc1ccc(Cl)c(Cl)c1)O2	-15	66*	1
C[C@@H]1CN([C@H](C)CO)C(=O)c2cc(NS(=O)(=O)c3ccccc3)ccc2O[C@H]1CN(C)CC1CCCCC1	-3	-3	·
C[C@@H]1CN([C@H](C)CO)C(=O)c2cc(NS(=O)(=O)c3ccc(Cl)cc3)ccc2O[C@@H]1CN(C)Cc1ccc(Cl)c(Cl)c1	-23	85*	·
C[C@H]1CN([C@@H](C)CO)C(=O)Cc2cc(NC(=O)Nc3cccc4ccccc34)ccc2O[C@@H]1CN(C)Cc1ccc(Oc2ccccc2)cc1	-20	70*	1
C=CCOC(=O)[C@H]1[C@@H]2C(=O)O[C@@H](c3ccccc3)[C@@H](c3ccccc3)N2[C@@H](c2ccc(OCCOC(=O)[C@H]3C[C@H]4C(=O)N[C@@H](CCCCNC(C)=O)C(=O)N4[C@H]3c3cccc(OCCO)c3)cc2)[C@]12C(=O)Nc1ccccc12	·	·	1
C[C@@H]1CN([C@@H](C)CO)C(=O)c2cccc(NC(=O)Nc3ccc(C(F)(F)F)cc3)c2O[C@@H]1CN(C)Cc1ccc(Oc2ccccc2)cc1	-92	87*	·
C[C@H](CO)N1C[C@H](C)[C@H](CN(C)Cc2ccc(Oc3ccccc3)cc2)Oc2ccc(NC(=O)Nc3ccc(F)cc3)cc2CC1=O	-52	62*	·
C[C@@H]1CN([C@@H](C)CO)C(=O)c2cc(NC(=O)Cc3cn(C)c4ccccc34)ccc2O[C@@H]1CN(C)C(=O)Nc1ccc(C(F)(F)F)cc1	-6	8	·
C[C@H]1CN([C@@H](C)CO)C(=O)c2cc(NC(=O)Nc3cccc4ccccc34)ccc2O[C@H]1CN(C)Cc1ccc(-c2ccccc2)cc1	·	19	0
O=C(CCCCCCC(=O)Nc1ccccc1O)N/N=C/c1ccc(Br)o1	17	-18	-1
Cc1ccc(S(=O)(=O)Nc2cccc3c2O[C@@H](CN(C)Cc2ccc(Oc4ccccc4)cc2)[C@@H](C)CN([C@H](C)CO)C3=O)cc1	-64	65*	0
Cc1noc(C)c1S(=O)(=O)N(C)C[C@H]1Oc2ccc(NC(=O)Nc3ccc(C(F)(F)F)cc3)cc2CC(=O)N([C@@H](C)CO)C[C@H]1C	1	66*	-1
C[C@@H]1CN([C@@H](C)CO)C(=O)Cc2cc(NS(=O)(=O)c3ccccc3)ccc2O[C@@H]1CN(C)Cc1ccc(Oc2ccccc2)cc1	-20	45	0
COc1ccc(S(=O)(=O)N(C)C[C@H]2Oc3ccc(NS(=O)(=O)c4ccc(Cl)cc4)cc3CC(=O)N([C@H](C)CO)C[C@@H]2C)cc1	·	·	0
C[C@@H]1CN([C@H](C)CO)C(=O)c2cc(NC(=O)Cc3cn(C)c4ccccc34)ccc2O[C@@H]1CN(C)Cc1ccccc1	3	17	·
O=C(N1CCCCC1)[C@]1(CCS(=O)(=O)c2ccccc2)N=C(c2ccc(OCCCO)cc2)O[C@@H]1c1ccccc1	·	·	-1
C[C@H]1CN([C@@H](C)CO)C(=O)Cc2cc(NC(=O)Nc3ccc(C(F)(F)F)cc3)ccc2O[C@H]1CN(C)S(=O)(=O)c1ccc(F)cc1	-13	31	-2
O=C(NO)c1cccc(C(=O)N/N=C/c2ccc(O)c(O)c2O)c1	8	61*	-1

Source: PubChem
